The test system of series [1] is MDCK immortalized canine kidney cells. As to the kind of experiment: Cell viability after 24h treatment, MDCK cell line. Format: cell-based, dog. The essentials:
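MDCK canine kidney cells were kept in DMEM with 10% FCS and penicillin/streptomycin at 37°C, 5% CO2, for at most four passages, and tested Mycoplasma-negative. As a control line they were given a BH3 mimetic at 2 nM–10 μM, with 0.001% DMSO as the negative control, for 24 h.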

Series [2] deals with canine osteosarcoma cell line OSCA40. As to the kind of experiment: Cell viability after 24h treatment, OSCA40 cell line. To be noted: OSCA40, 24h. It is filed as cell-based, dog. The essentials:
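OSCA40 canine osteosarcoma cells were kept in α-MEM with 10% FCS, 10 mM L-glutamine and penicillin/streptomycin at 37°C, 5% CO2, for at most four passages, and tested Mycoplasma-negative. As a control line they were given a BH3 mimetic at 2 nM–10 μM, with 0.001% DMSO as the negative control, for 24 h.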

Series [3] has as its system primary canine T cell cancers (T cell lymphoma, TZL, T-CLL) neoplastic T lymphocytes. As to the kind of experiment: In vitro BH3 mimetics sensitivity cell kill assay, primary canine T cell cancers. Format: cell-based. The note with it: dog 26, multicentric large T cell lymphoma, neoplastic CD3+ nodal T cells, 24 h.
Series [4] relates to human B‐cell acute lymphoblastic leukemia cell line RS4;11. Kind of series: Cell viability after 24h treatment, RS4. Format: cell-based. The note with it: RS4;11 positive control. The essentials: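 RS4;11 human B-ALL cells had their identity genetically confirmed and were grown in RPMI with 10% FCS and penicillin/streptomycin at 37°C, 5% CO2, for at most four passages. They were run as a control with each experiment at 1 × 10^5 cells/well in single replicates, given a BH3 mimetic at 2 nM–10 μM or 0.001% DMSO for 24 h at 37°C.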

A further series deals with Beagles. The note with it: 2 to 20 mg/kg PO daily for up to 9 months; cited from earlier work.
The conditions of series [5]: dogs, 20 mg/kg once a day; cited from earlier work.
In another series the test system is human DLBCL (hDLBCL). The note with it: single‐agent treatment; cited from earlier work.
The conditions of series [6]: people, 400 mg daily dosing; cited from earlier work.

Broadly, the EC50 is the concentration at which the effect is half-maximal.

Where two headings read alike, the source gives them in different places.

In the case of `CC1(C)CCC(c2ccc(Cl)cc2)=C(CN2CCN(c3ccc(C(=O)NS(=O)(=O)c4ccc(N[C@H](CCN5CCOCC5)CSc5ccccc5)c(S(=O)(=O)C(F)(F)F)c4)cc3)CC2)C1` [NAV, navitoclax], the “sensitivity in vitro” value in series [1] and in series [2] was “resistance” each time. Also, it took 20.8 nM to reach a half-maximal effect in series [3] (EC50).
Consider `CC1(C)CCC(CN2CCN(c3ccc(C(=O)NS(=O)(=O)c4ccc(NCC5CCOCC5)c([N+](=O)[O-])c4)c(Oc4cnc5[nH]ccc5c4)c3)CC2)=C(c2ccc(Cl)cc2)C1` [VEN, venetoclax], for which the “sensitivity in vitro” value in series [1] is reported as “resistance”; in series [4], “sensitive”; in series [2], “resistance”. Also, the Other clinical toxicities entry in the series on Beagles was “grade 2 weight loss associated with hyporexia, and leukotricia”. Further, the “average reduction in circulating lymphocytes” value in the series on Beagles is recorded as 81%. In the series on Beagles, the hematological finding entry is on record as “mild anemia”. In addition, the “area under the curve (AUC)” value was 73600 ng·h/mL in series [5] and 31800 ng·h/mL in series [6]. The overall response rate in the series with human DLBCL (hDLBCL) is 18%. Moreover, in series [3], a half-maximal effect (EC50) was put at 7.9 nM.
